Laboratory results as given in ChEMBL document CHEMBL1240327, “Small molecules enhance autophagy and reduce toxicity in Huntington's disease models” (Nat Chem Biol, 2007).
The source made the active and inactive calls. The calls are words filed in the database; no cut-off is given here.

Experiments:
PC-12 [1] = test: Enhancement of rapamycin-induced clearance of alpha-synuclein A53T mutant protein in rat PC12 cells at 140 uM after 8 hrs by immunoblotting; type: functional, cell-based
How it was run: (§1)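 Inducible PC12 A53T α-synuclein line (1 μg/ml doxycycline, 48 h, then switched off). Compound given alone or with 0.2 μM rapamycin over an 8 h switch-off period. Read-out is anti-HA immunoblot with densitometry relative to actin, n=3, control as 100 %.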

Saccharomyces cerevisiae [2] = test: Enhancement of nocodazole-mediated cytostatic effect in yeast BY4742 after 48 to 96 hrs; type: functional, organism-based
Saccharomyces mikatae = test: Enhancement of rapamycin-mediated cytostatic effect in Saccharomyces mikatae after 48 to 96 hrs; type: functional
[3] = Cytotoxicity against african green monkey COS7 cells at 47 uM after 24 hrs by FACS analysis; type: cell-based; conditions: chlorocebus aethiops, cos-7, 24 h
Saccharomyces paradoxus = test: Enhancement of rapamycin-mediated cytostatic effect in Saccharomyces paradoxus after 48 to 96 hrs; type: functional
[4] = molecular target: Huntingtin (Homo sapiens) (UniProt P42858); test: Inhibition of EGFP-tagged huntingtin expressed in african green monkey COS7 cells assessed as protection against protein-induced cell death at 47 uM after 48 hrs by Western blot analysis; type: cell-based; conditions: COS-7
Chain of Huntingtin (Homo sapiens) (P42858 whole entry): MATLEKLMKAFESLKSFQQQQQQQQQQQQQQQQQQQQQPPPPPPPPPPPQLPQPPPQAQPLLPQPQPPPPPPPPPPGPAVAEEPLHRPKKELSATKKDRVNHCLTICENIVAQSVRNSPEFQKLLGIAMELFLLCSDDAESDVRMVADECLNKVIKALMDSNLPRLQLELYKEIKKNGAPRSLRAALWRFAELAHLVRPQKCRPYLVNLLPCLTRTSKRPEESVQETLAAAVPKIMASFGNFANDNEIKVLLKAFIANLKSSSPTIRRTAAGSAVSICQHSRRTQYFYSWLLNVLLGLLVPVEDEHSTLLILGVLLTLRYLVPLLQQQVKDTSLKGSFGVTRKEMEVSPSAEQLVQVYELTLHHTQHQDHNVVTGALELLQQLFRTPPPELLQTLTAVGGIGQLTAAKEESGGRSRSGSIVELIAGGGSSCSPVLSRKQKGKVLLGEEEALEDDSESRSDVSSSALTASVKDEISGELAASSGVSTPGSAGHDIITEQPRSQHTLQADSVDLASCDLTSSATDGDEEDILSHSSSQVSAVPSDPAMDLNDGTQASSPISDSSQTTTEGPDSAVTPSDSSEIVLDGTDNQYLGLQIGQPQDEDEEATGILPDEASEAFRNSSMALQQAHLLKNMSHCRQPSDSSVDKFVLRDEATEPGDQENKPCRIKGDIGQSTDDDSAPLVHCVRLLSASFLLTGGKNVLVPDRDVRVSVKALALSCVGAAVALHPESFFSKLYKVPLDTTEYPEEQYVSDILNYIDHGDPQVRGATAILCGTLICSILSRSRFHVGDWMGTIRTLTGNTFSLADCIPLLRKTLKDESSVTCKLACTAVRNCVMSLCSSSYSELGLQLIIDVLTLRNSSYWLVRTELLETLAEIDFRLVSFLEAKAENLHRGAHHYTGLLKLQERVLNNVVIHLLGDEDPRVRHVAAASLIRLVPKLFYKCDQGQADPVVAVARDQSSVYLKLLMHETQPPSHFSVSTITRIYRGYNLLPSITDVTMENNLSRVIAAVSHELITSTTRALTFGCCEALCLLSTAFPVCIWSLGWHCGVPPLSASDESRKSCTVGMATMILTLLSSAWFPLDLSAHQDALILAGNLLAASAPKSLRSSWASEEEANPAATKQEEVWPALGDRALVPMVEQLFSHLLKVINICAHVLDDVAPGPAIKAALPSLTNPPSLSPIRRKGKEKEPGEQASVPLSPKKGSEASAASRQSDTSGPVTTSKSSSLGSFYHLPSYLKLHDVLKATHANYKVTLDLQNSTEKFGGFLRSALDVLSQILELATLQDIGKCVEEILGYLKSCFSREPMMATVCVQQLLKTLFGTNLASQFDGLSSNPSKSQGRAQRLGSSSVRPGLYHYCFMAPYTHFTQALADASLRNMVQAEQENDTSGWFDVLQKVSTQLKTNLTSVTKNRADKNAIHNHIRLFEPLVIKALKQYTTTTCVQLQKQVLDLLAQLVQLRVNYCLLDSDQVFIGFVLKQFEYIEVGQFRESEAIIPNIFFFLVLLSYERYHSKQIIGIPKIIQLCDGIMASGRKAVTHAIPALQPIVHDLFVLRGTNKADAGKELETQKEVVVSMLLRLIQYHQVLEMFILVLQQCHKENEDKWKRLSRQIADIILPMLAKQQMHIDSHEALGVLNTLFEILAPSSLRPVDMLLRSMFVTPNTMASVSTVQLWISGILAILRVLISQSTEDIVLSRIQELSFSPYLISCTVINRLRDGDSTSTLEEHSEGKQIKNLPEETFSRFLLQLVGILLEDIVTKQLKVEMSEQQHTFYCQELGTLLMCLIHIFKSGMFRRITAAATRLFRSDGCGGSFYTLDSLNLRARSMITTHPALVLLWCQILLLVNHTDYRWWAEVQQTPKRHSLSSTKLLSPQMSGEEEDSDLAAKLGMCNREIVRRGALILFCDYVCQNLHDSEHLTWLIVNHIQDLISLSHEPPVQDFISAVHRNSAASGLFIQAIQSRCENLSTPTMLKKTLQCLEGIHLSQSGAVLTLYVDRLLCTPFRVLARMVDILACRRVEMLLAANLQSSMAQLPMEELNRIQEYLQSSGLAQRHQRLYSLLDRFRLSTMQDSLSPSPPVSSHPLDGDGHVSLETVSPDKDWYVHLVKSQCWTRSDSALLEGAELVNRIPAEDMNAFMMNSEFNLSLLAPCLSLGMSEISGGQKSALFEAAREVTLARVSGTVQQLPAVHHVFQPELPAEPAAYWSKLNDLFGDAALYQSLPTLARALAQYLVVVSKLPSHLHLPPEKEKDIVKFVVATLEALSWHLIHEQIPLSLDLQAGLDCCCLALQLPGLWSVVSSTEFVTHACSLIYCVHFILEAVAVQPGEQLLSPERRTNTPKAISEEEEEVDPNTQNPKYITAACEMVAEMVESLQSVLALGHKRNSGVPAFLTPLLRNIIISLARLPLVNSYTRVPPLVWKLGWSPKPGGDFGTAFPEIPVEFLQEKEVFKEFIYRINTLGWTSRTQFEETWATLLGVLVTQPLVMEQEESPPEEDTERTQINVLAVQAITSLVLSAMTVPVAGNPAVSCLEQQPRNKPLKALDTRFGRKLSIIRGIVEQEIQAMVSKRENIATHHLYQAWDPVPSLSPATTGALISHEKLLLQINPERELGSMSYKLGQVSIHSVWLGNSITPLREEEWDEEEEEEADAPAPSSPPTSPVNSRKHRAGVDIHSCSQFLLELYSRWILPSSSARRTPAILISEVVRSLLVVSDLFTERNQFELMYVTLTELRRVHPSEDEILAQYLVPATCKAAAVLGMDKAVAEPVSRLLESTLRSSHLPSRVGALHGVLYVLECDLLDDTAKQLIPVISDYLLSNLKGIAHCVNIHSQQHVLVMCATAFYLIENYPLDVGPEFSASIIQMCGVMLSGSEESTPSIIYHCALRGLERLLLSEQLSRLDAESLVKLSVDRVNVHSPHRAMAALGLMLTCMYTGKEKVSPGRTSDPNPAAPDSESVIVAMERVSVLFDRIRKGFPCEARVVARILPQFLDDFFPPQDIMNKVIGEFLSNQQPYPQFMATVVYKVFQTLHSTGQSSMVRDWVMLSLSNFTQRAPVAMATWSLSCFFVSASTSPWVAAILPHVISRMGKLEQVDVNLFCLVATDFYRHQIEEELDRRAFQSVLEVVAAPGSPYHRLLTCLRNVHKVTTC

PC-12 [5] = test: Enhancement of autophagy in rat PC12 cells assessed as decrease in alpha-synuclein A53T mutant level at 5 mg/ml by densitometry; type: functional, cell-based
How it was run: (§2)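 Stable PC12 line with doxycycline-inducible HA-tagged A53T α-synuclein; induced with 1 μg/ml doxycycline for 48 h, then doxycycline removed. Compounds added during the 24 h switch-off period, from 5 mg ml⁻¹ DMSO stock diluted 1:20000, 1:4000 or 1:400. HA immunoblot, densitometry relative to actin; control set to 100 %; three independent experiments, factorial ANOVA.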

PC-12 [6] = test: Enhancement of autophagy in rat PC12 cells assessed as decrease in alpha-synuclein A53T mutant level at 47 uM by immunoblotting; type: functional, cell-based; how it was run: as §2
HeLa [7] = test: Induction of autophagy in human HeLa cells harboring MAP1LC3 gene at 47 uM after 24 hrs by DAPI staining-based fluorescence microscopy; type: functional, cell-based
How it was run: (§3)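 Stable EGFP-LC3 HeLa cells treated 24 h. EGFP-positive autophagic vesicles were imaged by confocal microscopy with DAPI nuclear counterstain.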

Saccharomyces cerevisiae [8] = test: Enhancement of menadione-mediated cytostatic effect in yeast BY4742 after 48 to 96 hrs; type: functional, organism-based
COS-7 [9] = test: Effect on ATg12 level in african green monkey COS7 cells at 47 uM after 24 hrs by immunoblotting; type: functional, cell-based; conditions: Chlorocebus aethiops
[10] = molecular target: Huntingtin (Mus musculus) (UniProt P42859); test: Inhibition of EGFP-tagged huntingtin aggregation in Atg5-deficient MEF at 47 uM after 48 hrs by Western blot analysis
HeLa [11] = test: Inhibition of proteasome activity in human HeLa cells assessed as induction of ubiquitinG76V-EGFP reporter level at 47 uM after 24 hrs by immunoblotting
[12] = molecular target: Huntingtin (Homo sapiens) (UniProt P42858); test: Inhibition of EGFP-tagged huntingtin aggregation expressed in african green monkey COS7 cells at 140 uM after 24 hrs by […] in presence of 0.2 uM rapamycin; type: cell-based; conditions: COS-7
Saccharomyces cerevisiae [13] = test: Enhancement of rapamycin-mediated cytostatic effect in yeast RM11-1a after 48 to 96 hrs; type: functional
[14] = molecular target: Serine/threonine-protein kinase mTOR (Homo sapiens) (UniProt P42345); test: Inhibition of mTOR phosphorylation expressed in african green monkey COS7 cells at 47 uM by Western blot analysis; type: cell-based; conditions: COS-7
Saccharomyces cerevisiae [15] = test: Enhancement of CHX-mediated cytostatic effect in yeast BY4742 after 48 to 96 hrs; type: functional, organism-based
COS-7 [16] = test: Increase in conjugated Atg12-Atg5 level in african green monkey COS7 cells at 47 uM after 24 hrs by immunoblotting; type: functional, cell-based; conditions: Chlorocebus aethiops
HeLa [17] = test: Increase in MAP1LC3 level in bafilomycin A1-treated human HeLa cells at 47 uM treated fro 24 hrs before bafilomycin A1 challenge by immunoblotting analysis; type: functional, cell-based
How it was run: (§4)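 HeLa cells stably expressing EGFP-LC3 were pretreated with compound for 24 h, then given 200 nM bafilomycin A1 for 4 h. EGFP-LC3-II was measured by anti-EGFP immunoblot with densitometry relative to actin, from three independent experiments.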

COS-7 [18] = test: Effect on ATg5 level in african green monkey COS7 cells at 47 uM after 24 hrs by immunoblotting; type: functional, cell-based; conditions: Chlorocebus aethiops
Drosophila melanogaster [19] = test: Neuroprotective activity in Drosophila melanogaster Huntington's disease model harboring huntington protein mutant assessed as protection against neurodegeneration at 100 uM; type: functional, organism-based
COS-7 [20] = test: Effect on ATg6 level in african green monkey COS7 cells at 47 uM after 24 hrs by immunoblotting; type: functional, cell-based; conditions: Chlorocebus aethiops
Saccharomyces bayanus = test: Enhancement of rapamycin-mediated cytostatic effect in Saccharomyces bayanus after 48 to 96 hrs; type: functional
COS-7 [21] = test: Effect on ATg7 level in african green monkey COS7 cells at 47 uM after 24 hrs by immunoblotting; type: functional, cell-based; conditions: Chlorocebus aethiops
Saccharomyces cerevisiae [22] = test: Enhancement of 20 nM rapamycin-mediated cytostatic effect in yeast BY4742 after 48 to 96 hrs; type: functional, organism-based
Drosophila melanogaster [23] = test: Toxicity against Drosophila melanogaster Huntington's disease model at 100 uM; type: organism-based; conditions: in vivo
PC-12 [24] = test: Enhancement of rapamycin-induced clearance of alpha-synuclein A53T mutant protein in rat PC12 cells at 43 uM after 8 hrs by immunoblotting; type: functional, cell-based; how it was run: as §1
[25] = molecular target: Huntingtin (Mus musculus) (UniProt P42859); test: Inhibition of EGFP-tagged huntingtin aggregation in MEF harboring Atg5 gene at 47 uM after 48 hrs by Western blot analysis
PC-12 [26] = test: Enhancement of autophagy in rat PC12 cells assessed as decrease in alpha-synuclein A53T mutant level at 43 uM by immunoblotting; type: functional, cell-based; how it was run: as §2
[27] = molecular target: Huntingtin (Homo sapiens) (UniProt P42858); test: Inhibition of EGFP-tagged huntingtin aggregation expressed in african green monkey COS7 cells at 47 uM after 48 hrs by […]; type: cell-based; conditions: COS-7
Saccharomyces cerevisiae [28] = test: Enhancement of anisomycin-mediated cytostatic effect in yeast BY4742 after 48 to 96 hrs; type: functional, organism-based
Saccharomyces cerevisiae [29] = test: Enhancement of tunicamycin-mediated cytostatic effect in yeast BY4742 after 48 to 96 hrs; type: functional, organism-based
[30] = molecular target: Huntingtin (Homo sapiens) (UniProt P42858); test: Inhibition of EGFP-tagged huntingtin aggregation expressed in african green monkey COS7 cells at 47 uM after 24 hrs by […] in presence of 0.2 uM rapamycin; type: cell-based; conditions: COS-7
PC-12 [31] = test: Enhancement of rapamycin-induced clearance of alpha-synuclein A53T mutant protein in rat PC12 cells at 47 uM after 8 hrs by immunoblotting; type: functional, cell-based; how it was run: as §1
[32] = molecular target: Serine/threonine-protein kinase mTOR (Homo sapiens) (UniProt P42345); test: Inhibition of mTOR phosphorylation expressed in african green monkey COS7 cells at 43 uM by Western blot analysis; type: cell-based; conditions: COS-7
COS-7 [33] = test: Increase in conjugated Atg12-Atg5 level in african green monkey COS7 cells at 43 uM after 24 hrs by immunoblotting; type: functional, cell-based; conditions: Chlorocebus aethiops
COS-7 [34] = test: Effect on ATg7 level in african green monkey COS7 cells at 43 uM after 24 hrs by immunoblotting; type: functional, cell-based; conditions: Chlorocebus aethiops
HeLa [35] = test: Induction of autophagy in human HeLa cells harboring MAP1LC3 gene at 43 uM after 24 hrs by DAPI staining-based fluorescence microscopy; type: functional, cell-based; how it was run: as §3
[36] = Cytotoxicity against african green monkey COS7 cells at 43 uM after 24 hrs by FACS analysis; type: cell-based; conditions: chlorocebus aethiops, cos-7, 24 h
[37] = molecular target: Huntingtin (Mus musculus) (UniProt P42859); test: Inhibition of EGFP-tagged huntingtin aggregation in MEF harboring Atg5 gene at 43 uM after 48 hrs by Western blot analysis
COS-7 [38] = test: Effect on ATg12 level in african green monkey COS7 cells at 43 uM after 24 hrs by immunoblotting; type: functional, cell-based; conditions: Chlorocebus aethiops
COS-7 [39] = test: Effect on ATg5 level in african green monkey COS7 cells at 43 uM after 24 hrs by immunoblotting; type: functional, cell-based; conditions: Chlorocebus aethiops
HeLa [40] = test: Increase in MAP1LC3 level in bafilomycin A1-treated human HeLa cells at 43 uM treated fro 24 hrs before bafilomycin A1 challenge by immunoblotting analysis; type: functional, cell-based; how it was run: as §4
[41] = molecular target: Huntingtin (Homo sapiens) (UniProt P42858); test: Inhibition of EGFP-tagged huntingtin expressed in african green monkey COS7 cells assessed as protection against protein-induced cell death at 43 uM after 48 hrs […]; type: cell-based; conditions: COS-7
How it was run: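 COS-7 cells transfected 4 h with EGFP-tagged huntingtin exon 1 (74 polyQ), then treated for 48 h. About 200 EGFP-positive cells were scored by fluorescence microscopy for aggregates; DAPI-stained nuclei with apoptotic morphology were counted as dead. Triplicate, scorer blinded. Results given as odds ratios vs DMSO (set to 1) with 95 % CI by logistic regression.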

Drosophila melanogaster [42] = test: Toxicity against Drosophila melanogaster Huntington's disease model at 200 uM; type: organism-based; conditions: in vivo
COS-7 [43] = test: Effect on ATg6 level in african green monkey COS7 cells at 43 uM after 24 hrs by immunoblotting; type: functional, cell-based; conditions: Chlorocebus aethiops
Drosophila melanogaster [44] = test: Neuroprotective activity in Drosophila melanogaster Huntington's disease model harboring huntington protein mutant assessed as protection against neurodegeneration at 200 uM; type: functional, organism-based
[45] = molecular target: Huntingtin (Mus musculus) (UniProt P42859); test: Inhibition of EGFP-tagged huntingtin aggregation in Atg5-deficient MEF at 43 uM after 48 hrs by […]
[46] = molecular target: Huntingtin (Homo sapiens) (UniProt P42858); test: Inhibition of EGFP-tagged huntingtin aggregation expressed in african green monkey COS7 cells at 43 uM after 24 hrs by […] in presence of 0.2 uM rapamycin; type: cell-based; conditions: COS-7
[47] = molecular target: Huntingtin (Homo sapiens) (UniProt P42858); test: Inhibition of EGFP-tagged huntingtin aggregation expressed in african green monkey COS7 cells at 43 uM after 48 hrs by […]; type: cell-based; conditions: COS-7
HeLa [48] = test: Inhibition of proteasome activity in human HeLa cells assessed as induction of ubiquitinG76V-EGFP reporter level at 43 uM after 24 hrs by immunoblotting

| Structure (SMILES) | Activity (Saccharomyces mikatae) | Activity [3] | Activity (Saccharomyces paradoxus) | inhibition [4] | Activity (PC-12 [5]) | Activity (PC-12 [6]) | Activity (HeLa [7]) | Activity (COS-7 [9]) | inhibition [10] | inhibition (HeLa [11]) | Activity (Saccharomyces cerevisiae [13]) | inhibition [14] | Activity (COS-7 [16]) | Activity (HeLa [17]) | Activity (COS-7 [18]) | Activity (Drosophila melanogaster [19]) | Activity (Saccharomyces bayanus) | EC50 (Saccharomyces cerevisiae [22]) [µM] | inhibition [25] | Activity (PC-12 [26]) | further results |
| --- | --- | --- | --- | --- | --- | --- | --- | --- | --- | --- | --- | --- | --- | --- | --- | --- | --- | --- | --- | --- | --- |
| Nn1cnc2c(c1=O)C1(CCCC1)Cc1ccccc1-2 | Active | Non-toxic | Active | Active | Active | Active | Active | inactive | inactive | inactive | Active | inactive | inactive | Active | inactive | Active | Active | 4.9 | inactive | Active | Activity (PC-12 [1]): Active; Activity (Saccharomyces cerevisiae [2]): Active; Activity (Saccharomyces cerevisiae [8]): Active; inhibition [12]: Active; Activity (Saccharomyces cerevisiae [15]): Active; Activity (COS-7 [20]): inactive; Activity (COS-7 [21]): inactive; Activity (Drosophila melanogaster [23]): Non-toxic; Activity (PC-12 [24]): Active; inhibition [27]: Active; Activity (Saccharomyces cerevisiae [28]): Active; Activity (Saccharomyces cerevisiae [29]): Active |
| C=CCNc1ncnc2ccc(Br)cc12 | Active | Non-toxic | Active | Active | Active | Active | Active | inactive | inactive | inactive | Active | inactive | inactive | Active | inactive | Active | Active | > 50 | inactive | Active | inhibition [30]: Active; Activity (PC-12 [31]): Active; Activity (COS-7 [20]): inactive; Activity (COS-7 [21]): inactive; Activity (Drosophila melanogaster [23]): Non-toxic; inhibition [27]: Active |
| C/C(=C/C(=O)c1ccc(Cl)cc1)Nc1cccc(O)c1 | Active |  | Active |  | Active | Active |  |  | inactive |  | Active |  |  |  |  |  | Active | 17.4 | inactive | Active | inhibition [32]: inactive; Activity (COS-7 [33]): inactive; Activity (COS-7 [34]): inactive; Activity (HeLa [35]): Active; Activity [36]: Non-toxic; inhibition [37]: Active; Activity (COS-7 [38]): inactive; Activity (COS-7 [39]): inactive; Activity (HeLa [40]): Active; inhibition [41]: Active; Activity (Drosophila melanogaster [42]): Non-toxic; Activity (COS-7 [43]): inactive; Activity (Drosophila melanogaster [44]): Active; inhibition [45]: Active; inhibition [46]: Active; inhibition [47]: Active; Activity (PC-12 [24]): Active; inhibition (HeLa [48]): inactive |
